The test system of experiment [1] is Trypanosoma cruzi. Description: Compound is evaluated for antiparasitic activity against Trypanosoma cruzi amastigotes. It is filed as functional. The essentials:
(§1)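 T. cruzi (strain MHOM/BR/OO/Y) trypomastigotes, MDCK-derived, used to infect starch-elicited peritoneal macrophages from female CD1 mice (4 × 10⁴/well, RPMI-1640 + 10% HIFCS) at 5:1 after 24 h. Drug given as a 3-fold dilution series up to ~30 µM, quadruplicate, 3 days. Activity is scored as % macrophages cleared of amastigotes relative to untreated control. Nifurtimox serves as control.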

Another experiment deals with K562. Description: Tested for cytotoxicity in human K562 cells. The class given is functional. The settings on record: read-out: ID50 (the source's name). The method, boiled down:
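K562 human CML cells in RPMI + 10% fetal calf serum at 37 °C, 5% CO₂, humidified. Exposed to compound for 5 days. Viability read by the semi-automated NCI MTT-type (Mosmann) tetrazolium assay, run by an external institute.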

Experiment [2] has as its system Leishmania donovani. The experiment in a line: Evaluated for antiparasitic activity against Leishmania donovani; NA is Not active. It is filed as functional, organism-based. The method, boiled down: (§2)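 L. donovani (strain MHOM/ET/67/L82) amastigotes from hamster passage, used to infect starch-elicited peritoneal macrophages from female CD1 mice (4 × 10⁴/well, RPMI-1640 + 10% HIFCS) at 10:1 after 24 h adherence. Drug given as a 3-fold dilution series, top concentration ~30 µM, quadruplicate, 5 days. Read-out is % macrophages cleared of amastigotes versus untreated control. Sodium stibogluconate serves as control.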

Experiment [3] has as its system Trypanosoma brucei. Description: Evaluated for antiparasitic activity against brucei trypomastigotes; NA is Not active. The class given is functional, organism-based. The method, boiled down:
(§3)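 T. brucei S427 bloodstream trypomastigotes in HMI-18 + 20% HIFCS, seeded at 2 × 10⁵/mL mixed with equal volume of compound. Compound given as a 3-fold dilution series from 30 µM top, triplicate, 3 days at 37 °C, 5% CO₂. Growth measured by tetrazolium colorimetric assay on day 3 and expressed as % inhibition versus untreated control. Pentamidine serves as positive control.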

Experiment [4] deals with Trypanosoma brucei. The experiment in a line: Evaluated for antiparasitic activity against brucei trypomastigotes. The class given is functional. The settings on record: read-out: ED50 (the source's name). The method, boiled down: as §3
Experiment [5] concerns Trypanosoma cruzi. The experiment in a line: Evaluated for antiparasitic activity against Trypanosoma cruzi amastigotes; NA is Not active. The class given is functional, organism-based. The essentials:
as §1

Experiment [6] deals with Trypanosoma cruzi. Description: Compound is evaluated for antiparasitic activity against Trypanosoma cruzi. It is filed as functional. The method, boiled down: as §1
Experiment [7] relates to Leishmania donovani. The experiment in a line: Evaluated for antiparasitic activity against Leishmania donovani. It is filed as functional. The method, boiled down:
as §2

Experiment [8] deals with Trypanosoma brucei. Description: Compound is evaluated for antiparasitic brucei trypomastigotes percent inhibition is given in parentheses. It is filed as functional. The settings on record: read-out: ED50 (the source's name). The method, boiled down:
as §3

The test system of experiment [9] is Trypanosoma cruzi. The experiment in a line: Compound is evaluated for antiparasitic activity against Trypanosoma cruzi amastigotes. The class given is functional. The method, boiled down: as §1
Experiment [10] concerns Leishmania donovani. Description: Compound is evaluated for antiparasitic activity against Leishmania donovani. It is filed as functional. The essentials:
as §2

Active and inactive are the calls of the source. The calls are words filed in the database; no cut-off is given here. Some results are limits rather than exact numbers.

By Inhibition is commonly meant the drop in the measured response relative to a control, in per cent. A higher Inhibition goes with a response far below the control.

In the experiment with Trypanosoma cruzi [1], `O=CNC(CCC(=O)NC(CSCc1ccc(Br)cc1)C(=O)NCC(=O)O)C(=O)O` (stereo not given) came in with an Inhibition of 11%. Also, in the experiment with K562, the IC50 was > 50 µM. The NA entry in the experiment with Leishmania donovani [2] and in the experiment on Trypanosoma brucei [3] was “inactive” in each case.

In the case of `COC(=O)CNC(=O)C(CSCc1ccc(Br)cc1)NC(=O)CCC(N)C(=O)O` (stereo not given), in the experiment with Trypanosoma brucei [4], the EC50 was > 30 µM. Also, the IC50 in the experiment on K562 is > 50 µM. In addition, the NA result with Trypanosoma cruzi [5] and in the experiment on Leishmania donovani [2] was “inactive” in each case.

Consider `O=C(CCC(NC(=O)OCc1ccccc1)C(=O)OC1CCCCC1)NC(CSc1ccc([N+](=O)[O-])cc1[N+](=O)[O-])C(=O)NCC(=O)OC1CCCCC1` (stereo not given), for which the EC50 in the experiment on Trypanosoma brucei [4] came to 0.19 µM. Besides, in the experiment with K562, the IC50 stood at 15.9 µM. In addition, the ED50 in the experiment on Trypanosoma cruzi [6] turned out to be 3 µM.

With `N[C@@H](CCC(=O)N[C@@H](CSCc1ccc(Br)cc1)C(=O)NCC(=O)O)C(=O)O`, the EC50 with Trypanosoma brucei [4] was > 30 µM. In the experiment on K562, the IC50 was > 50 µM. The NA entry in the experiment with Trypanosoma cruzi [5] and with Leishmania donovani [2] was “inactive” in each case.

Take `CCCCCCOC(=O)CNC(=O)C(CSc1ccc([N+](=O)[O-])cc1[N+](=O)[O-])NC(=O)CCC(NC(=O)OCc1ccccc1)C(=O)OCCCCCC` (stereo not given): in the experiment on Trypanosoma brucei [4], the EC50 came out at 5.8 µM. Further, the ED50 in the experiment with Leishmania donovani [7] was > 50 µM; in the experiment on Trypanosoma cruzi [6] it was < 50 µM. Also, the IC50 in the experiment on K562 was > 50 µM.

`CC(=O)NC(CCC(=O)NC(CSCc1ccc(Br)cc1)C(=O)NCC(=O)O)C(=O)O` (stereo not given): the EC50 with Trypanosoma brucei [4] was > 30 µM. Further, the IC50 with K562 is > 50 µM. For the same compound, the NA entry in the experiment with Trypanosoma cruzi [5] and in the experiment with Leishmania donovani [2] was “inactive” throughout.

As for `CCCOC(=O)CNC(=O)C(CSc1ccc([N+](=O)[O-])cc1[N+](=O)[O-])NC(=O)CCC(NC(=O)OCc1ccccc1)C(=O)OCCC` (stereo not given), in the experiment on Trypanosoma brucei [4], the EC50 worked out at 6 µM. Further, the ED50 in the experiment on Leishmania donovani [7] is > 30 µM. Also, in the experiment with K562, the IC50 is 17.6 µM.

Take `COC(=O)CNC(=O)C(CSCc1ccc(Br)cc1)NC(=O)CCC(NC(=O)OCc1ccccc1)C(=O)O` (stereo not given): the IC50 in the experiment with K562 is > 50 µM. Further, the NA result with Trypanosoma cruzi [5], in the experiment with Leishmania donovani [2] and in the experiment on Trypanosoma brucei [3] was “inactive” each time.

`NC(=O)CNC(=O)C(CSCc1ccc(Br)cc1)NC(=O)CCC(NC(=O)OCc1ccccc1)C(=O)O` (stereo not given): in the experiment on K562, the IC50 was > 50 µM. The NA result in the experiment with Trypanosoma cruzi [5], in the experiment with Leishmania donovani [2] and in the experiment with Trypanosoma brucei [3] was “inactive” each time.

Regarding `COC(=O)CNC(=O)C(CSC(=O)OCc1ccccc1)NC(=O)CCC(NC(C)=O)C(=O)OC` (stereo not given), in the experiment with Trypanosoma brucei [4], the EC50 is 3.2 µM. In addition, in the experiment with K562, the IC50 was > 50 µM.

For the compound `COC(=O)CNC(=O)C(CSCc1ccc(Br)cc1)NC(=O)CCC(NC(=O)OCc1ccccc1)C(=O)OC` (stereo not given), in the experiment on Trypanosoma brucei [8], the EC50 was > 30 µM. In addition, the IC50 in the experiment on K562 worked out at 16.7 µM.

For the compound `COC(=O)CNC(=O)C(CSCc1ccc(Br)cc1)NC(=O)CCC(NC=O)C(=O)OC` (stereo not given), in the experiment on Trypanosoma cruzi [9], the Inhibition was determined as 12%. In addition, the IC50 in the experiment on K562 is > 50 µM. Besides, the NA result in the experiment with Leishmania donovani [2] and with Trypanosoma brucei [3] was “inactive” in each case.

`CCCCOC(=O)CNC(=O)C(CSCc1ccc(Br)cc1)NC(=O)CCC(NC(=O)OCc1ccccc1)C(=O)OCCCC` (stereo not given): the EC50 in the experiment on Trypanosoma brucei [4] is 1.9 µM. For the same compound, in the experiment with K562, the IC50 was determined as 16.7 µM. The compound also gave an Inhibition in the experiment on Leishmania donovani [10] of 68%.

In the case of `COC(=O)CNC(=O)C(CSC(=O)OCc1ccccc1)NC(=O)CCC(NC(=O)OCc1ccccc1)C(=O)OC` (stereo not given), the EC50 in the experiment on Trypanosoma brucei [4] was 17 µM. Also, in the experiment on K562, the IC50 was found to be 1.26 µM.

For the compound `CCCCCCCCOC(=O)CNC(=O)C(CSc1ccc([N+](=O)[O-])cc1[N+](=O)[O-])NC(=O)CCC(NC(=O)OCc1ccccc1)C(=O)OCCCCCCCC` (stereo not given), the ED50 with Leishmania donovani [7] was > 50 µM. Further, the IC50 with K562 was determined as 24.7 µM.

As to `NC(=O)CNC(=O)C(CSCc1ccc(Br)cc1)NC(=O)CCC(N)C(=O)O` (stereo not given), the EC50 in the experiment on Trypanosoma brucei [4] was < 30 µM. In the experiment with K562, the IC50 is > 50 µM. The NA result in the experiment with Trypanosoma cruzi [5] and in the experiment on Leishmania donovani [2] was “inactive” each time.

Turning to `O=C(O)CNC(=O)C(CSCc1ccc(Br)cc1)NC(=O)CCC(NC(=O)OCc1ccccc1)C(=O)O` (stereo not given), in the experiment on Trypanosoma brucei [4], the EC50 is > 30 µM. Further, in the experiment on K562, the IC50 was > 50 µM. For the same compound, the NA result with Trypanosoma cruzi [5] and in the experiment on Leishmania donovani [2] was “inactive” each time.

Regarding `COC(=O)CNC(=O)C(CSCc1ccc(Br)cc1)NC(=O)CCC(N)C(=O)OC` (stereo not given), the IC50 in the experiment on K562 was > 50 µM. For the same compound, the NA entry in the experiment on Trypanosoma cruzi [5] and in the experiment with Trypanosoma brucei [3] was “inactive” throughout. This compound also displayed an Inhibition in the experiment on Leishmania donovani [10] of 8.7%.

In the case of `NC(=O)CNC(=O)C(CSCc1ccc(Br)cc1)NC(=O)CCC(NC(=O)OCc1ccccc1)C(N)=O` (stereo not given), the EC50 with Trypanosoma brucei [4] is > 30 µM. Also, the IC50 in the experiment with K562 is > 50 µM. Besides, the NA result in the experiment on Trypanosoma cruzi [5] and with Leishmania donovani [2] was “inactive” in each case.

Turning to `CCCCOC(=O)CNC(=O)C(CSc1ccc([N+](=O)[O-])cc1[N+](=O)[O-])NC(=O)CCC(NC(=O)OCc1ccccc1)C(=O)OCCCC` (stereo not given), in the experiment on Trypanosoma brucei [4], the EC50 stood at 1.07 µM. Also, the ED50 in the experiment on Leishmania donovani [7] was > 30 µM. Also, the IC50 in the experiment with K562 amounted to 21.8 µM.

For `NC(=O)CNC(=O)C(CSCc1ccc(Br)cc1)NC(=O)CCC(N)C(N)=O` (stereo not given), in the experiment on K562, the IC50 is > 50 µM. For the same compound, the NA entry with Trypanosoma cruzi [5] and in the experiment with Trypanosoma brucei [3] was “inactive” in each case. For the same compound, in the experiment on Leishmania donovani [10], the Inhibition stood at 4%.

With `COC(=O)CNC(=O)C(CSc1ccc([N+](=O)[O-])cc1[N+](=O)[O-])NC(=O)CCC(NC(=O)OCc1ccccc1)C(=O)OC` (stereo not given), the EC50 in the experiment with Trypanosoma brucei [4] worked out at 16.2 µM. Also, in the experiment with Leishmania donovani [7], the ED50 is > 30 µM. Further, in the experiment with K562, the IC50 was determined as 23.4 µM.

These data come from ChEMBL document CHEMBL1132941, “Structure-activity study on the in vitro antiprotozoal activity of glutathione derivatives” (2000).
